# Laboratory results reported in ChEMBL document CHEMBL1157096, “Bioactive metabolites from cultures of basidiomycete Favolaschia tonkinensis” (J Nat Prod, 2010).
# Experiments:
# Plasmodium falciparum [1] = assay: Antimalarial activity against Plasmodium falciparum K1 assessed as [G-3H]hypoxanthine uptake after 24 hrs by scintillation counting; format: functional, organism-based; conditions: K1, 24 h
# How it was run: (§1)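 Plasmodium falciparum strain K1 tested by microculture radioisotope technique, with IC50 in µg/mL.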
# Vero = assay: Cytotoxicity against african green monkey Vero cells by green fluorescent protein assay; format: cell-based; conditions: Chlorocebus sabaeus
# How it was run: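 Vero (African green monkey kidney fibroblast) cytotoxicity measured by green fluorescent protein (GFP)-based method.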
# NCI-H187 = assay: Cytotoxicity against human NCI-H187 cells by resazurin microplate assay; format: functional, cell-based
# How it was run: (§2)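 Resazurin microplate assay on KB (oral human epidermoid carcinoma), MCF-7 (human breast cancer) and NCI-H187 (human small-cell lung cancer) cells, with IC50 in µg/mL.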
# Candida albicans = assay: Antifungal activity against Candida albicans; format: functional, organism-based
# How it was run: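 Candida albicans tested by resazurin microplate assay, with IC50 in µg/mL.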
# KB = assay: Cytotoxicity against human KB cells by resazurin microplate assay; format: functional, cell-based; how it was run: as §2
# MCF7 = assay: Cytotoxicity against human MCF7 cells by resazurin microplate assay; format: functional, cell-based; how it was run: as §2
# Plasmodium falciparum [2] = assay: Antimalarial activity against Plasmodium falciparum K1; format: functional, organism-based; how it was run: as §1
Structure (SMILES),IC50 (Plasmodium falciparum [1]) [µg/mL],IC50 (Candida albicans) [µg/mL],IC50 (Plasmodium falciparum [2]) [µg/mL],IC50 (Vero) [µg/mL],IC50 (NCI-H187) [µg/mL],IC50 (KB) [µg/mL],IC50 (MCF7) [µg/mL]
O=C(O)c1ccc2c(c1)C=C/C(=C\Cl)CO2,> 10,> 50,–,> 50,11.7,0.78,> 50
CO\C=C(C(=O)OC)/C(C)=C(\C=C\c1ccc2c(c1)OC(C)(C)[C@@H](OCC=C(C)C)CO2)OC,0.03,0.5,–,24,0.36,14.3,15.4
Cc1c2ccncc2c(C)c2c1[nH]c1ccccc12 [ELLIPTECINE],–,–,–,1.18,0.68,0.45,–
NC(=O)c1ccc2c(c1)C=C/C(=C\Cl)CO2,> 10,> 50,–,> 50,> 50,12.1,> 50
COc1cccc2c1C(=O)c1c(O)c3c(c(O)c1C2=O)C[C@@](O)(C(=O)CO)C[C@@H]3O[C@H]1C[C@H](N)[C@H](O)[C@H](C)O1 [DOXORUBICIN],–,–,–,–,0.04,0.25,0.57

# Further lines, with some results ahead:
IC50 (Plasmodium falciparum [1]) [µg/mL],IC50 (Candida albicans) [µg/mL],IC50 (Plasmodium falciparum [2]) [µg/mL],Structure (SMILES),IC50 (Vero) [µg/mL],IC50 (NCI-H187) [µg/mL],IC50 (KB) [µg/mL],IC50 (MCF7) [µg/mL]
0.0011,–,–,C[C@H]1[C@@H](O)O[C@@H]2O[C@@]3(C)CC[C@H]4[C@H](C)CC[C@@H]1[C@@]24OO3 [ARTENIMOL],–,–,–,–
–,0.07,–,C[C@@H]1[C@H](O)[C@@H](C)/C=C/C=C/C=C/C=C/C=C/C=C/C=C/[C@H](O[C@@H]2O[C@H](C)[C@@H](O)[C@H](N)[C@@H]2O)C[C@@H]2O[C@](O)(C[C@@H](O)C[C@@H](O)[C@H](O)CC[C@@H](O)C[C@@H](O)CC(=O)O[C@H]1C)C[C@H](O)[C@H]2C(=O)O [AMPHOTERICIN B],–,–,–,–
–,0.89,0.4,CO/C=C(/C(=O)OC)[C@H](C)[C@H](/C=C/c1ccc(Cl)c(OC)c1)OC [(-)-OUDEMANSIN B],14.3,0.02,0.73,27.8
0.3,0.22,–,CO\C=C(C(=O)OC)/C(C)=C(\C=C\c1ccc(Cl)c(OC)c1)OC [9-METHOXYSTROBILURIN B],7.91,0.4,5.45,4.86
0.39,0.06,–,CO\C=C(C(=O)OC)/C(C)=C(\C=C\c1ccccc1)OC [9-METHOXYSTROBILURIN A],21.3,1.57,1.39,12.4
–,0.76,3,CO/C=C(/C(=O)OC)[C@H](C)[C@H](/C=C/c1ccccc1)OC,39.2,15.1,5.48,> 50
